Key:
[1] = biological target: Epidermal growth factor receptor (Homo sapiens, UniProt P00533); experiment: Inhibition of EGF-stimulated EGFR tyrosine kinase activity using plasma membrane vesicles shed from cultured human A431 carcinoma cells; assay type: functional, cell-based, A-431
Summary of the method: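 EGFR source: A431 shed membrane vesicles, solubilized in 4% Triton X-100/10% glycerol, 10 μg total protein per reaction. Final buffer: 20 mM HEPES pH 7.4, 15 mM MgCl₂, 4 mM MnCl₂, 0.02% BSA, 5 μM ATP with [γ-³²P]ATP, Glu:Ala:Tyr (6:3:1) copolymer substrate, 250 ng EGF. Run 10 min at room temperature, stopped with cold TCA/pyrophosphate. Filter-bound ³²P counted. IC50 is 50% reduction of incorporation. Autophosphorylation controls included.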

Swiss 3T3 (Mus musculus) = experiment: Inhibition of Swiss 3T3 mouse fibroblast proliferation

Chain of Epidermal growth factor receptor (P00533 whole entry): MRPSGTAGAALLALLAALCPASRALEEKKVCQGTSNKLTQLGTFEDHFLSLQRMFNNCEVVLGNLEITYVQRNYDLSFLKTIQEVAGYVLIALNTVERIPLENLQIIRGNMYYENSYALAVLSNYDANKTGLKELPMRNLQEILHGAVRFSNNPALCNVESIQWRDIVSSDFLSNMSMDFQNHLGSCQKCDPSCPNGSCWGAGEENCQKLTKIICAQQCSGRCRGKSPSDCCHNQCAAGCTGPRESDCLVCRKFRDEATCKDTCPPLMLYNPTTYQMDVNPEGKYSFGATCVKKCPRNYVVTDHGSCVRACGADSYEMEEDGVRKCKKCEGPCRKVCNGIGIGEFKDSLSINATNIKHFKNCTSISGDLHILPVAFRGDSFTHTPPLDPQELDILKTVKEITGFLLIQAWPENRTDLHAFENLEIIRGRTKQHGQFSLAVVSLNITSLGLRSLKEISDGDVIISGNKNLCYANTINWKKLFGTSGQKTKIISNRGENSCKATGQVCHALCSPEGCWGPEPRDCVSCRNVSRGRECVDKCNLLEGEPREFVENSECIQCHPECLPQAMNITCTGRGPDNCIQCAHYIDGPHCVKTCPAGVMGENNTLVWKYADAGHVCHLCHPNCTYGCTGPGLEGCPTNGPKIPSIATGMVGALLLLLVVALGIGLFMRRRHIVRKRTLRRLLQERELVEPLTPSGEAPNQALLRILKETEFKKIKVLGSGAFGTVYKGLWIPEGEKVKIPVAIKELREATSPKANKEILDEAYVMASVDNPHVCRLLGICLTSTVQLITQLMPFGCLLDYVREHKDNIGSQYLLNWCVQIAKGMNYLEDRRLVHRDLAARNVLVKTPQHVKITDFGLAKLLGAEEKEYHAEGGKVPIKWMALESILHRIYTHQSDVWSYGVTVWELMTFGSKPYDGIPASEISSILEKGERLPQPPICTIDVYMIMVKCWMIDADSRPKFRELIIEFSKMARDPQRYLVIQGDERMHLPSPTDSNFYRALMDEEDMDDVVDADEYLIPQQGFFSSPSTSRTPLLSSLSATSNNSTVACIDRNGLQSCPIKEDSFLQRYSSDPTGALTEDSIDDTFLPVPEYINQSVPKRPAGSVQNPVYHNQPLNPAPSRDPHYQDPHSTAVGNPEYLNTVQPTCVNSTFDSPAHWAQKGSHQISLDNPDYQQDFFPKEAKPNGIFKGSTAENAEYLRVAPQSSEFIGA

Row | Compound | IC50 [1] [µM] | IC50 (Swiss 3T3 (Mus musculus)) [µM]
1 | O=C(O)CCC1C(S)=Nc2ccccc21 (centres undefined) | 1.62 | 64
2 | COC(=O)CCN1C(=S)C(CCC(=O)OC)(CCC(=O)OC)c2ccccc21 | > 100 | 
3 | COC(=O)CCC1C(S)=Nc2ccccc21 (centres undefined) | > 100 | 16
4 | CN1C(=S)C(CCC(=O)O)c2ccccc21 (centres undefined) | 6.7 | 
5 | COC(=O)CCC1C(=S)N(C)c2ccccc21 (centres undefined) | > 100 | 
6 | COC(=O)Cc1c(Sc2c(CC(=O)OC)c3ccccc3n2C)n(C)c2ccccc12 | > 100 | 
7 | COC(=O)CC1C(=S)Nc2ccccc21 (centres undefined) | 100 | 
8 | COC(=O)CCC1(CCC(=O)OC)C(=S)Nc2ccccc21 | > 100 | 
9 | COC(=O)CCCC1C(=S)Nc2ccccc21 (centres undefined) | > 100 | 
10 | COC(=O)CCc1c(SSc2c(CCC(=O)OC)c3ccccc3n2C)n(C)c2ccccc12 | > 100 | 5.2
11 | CN1C(=S)C(CC(=O)O)c2ccccc21 (centres undefined) | > 100 | 
12 | COC(=O)CCCc1c(SSc2c(CCCC(=O)OC)c3ccccc3n2C)n(C)c2ccccc12 | > 100 | 1.8
13 | O=C(O)Cc1c(SSc2[nH]c3ccccc3c2CC(=O)O)[nH]c2ccccc12 | 10.2 | > 50
14 | COC(=O)CCCc1c(SSc2[nH]c3ccccc3c2CCCC(=O)OC)[nH]c2ccccc12 | > 100 | 
15 | COC(=O)Cc1c(SSSc2[nH]c3ccccc3c2CC(=O)OC)[nH]c2ccccc12 | 35 | 1
16 | O=C(O)CCc1c(SSc2[nH]c3ccccc3c2CCC(=O)O)[nH]c2ccccc12 | 4.2 | 59
17 | COC(=O)CCc1c(SSc2[nH]c3ccccc3c2CCC(=O)OC)[nH]c2ccccc12 | 21 | 7.4
18 | O=C(O)Cc1c(SSSc2[nH]c3ccccc3c2CC(=O)O)[nH]c2ccccc12 |  | 8
19 | COC(=O)CC1C(=S)N(C)c2ccccc21 (centres undefined) | > 100 | 
20 | Cc1cccc2c(CCC(=O)O)c(SSc3[nH]c4c(C)cccc4c3CCC(=O)O)[nH]c12 | 1.5 | 
21 | O=C(O)CCC1(CCC(=O)O)C(=S)Nc2ccccc21 | > 100 | 
22 | CN1C(=S)C(CCCC(=O)O)c2ccccc21 (centres undefined) | > 100 | 
23 | Cc1ccc2[nH]c(SSc3[nH]c4ccc(C)cc4c3CCC(=O)O)c(CCC(=O)O)c2c1 |  | > 50
24 | COC(=O)Cc1c(SSc2c(CC(=O)OC)c3ccccc3n2C)n(C)c2ccccc12 | 33 | 
25 | COC(=O)Cc1c(SSc2[nH]c3ccccc3c2CC(=O)OC)[nH]c2ccccc12 |  | 2.3
26 | Cn1c(SSc2c(CC(=O)O)c3ccccc3n2C)c(CC(=O)O)c2ccccc21 | 53 | 36
27 | Cn1c(SSc2c(CCC(=O)O)c3ccccc3n2C)c(CCC(=O)O)c2ccccc21 | 3.1 | 
28 | COC(=O)CCCC1C(=S)N(C)c2ccccc21 (centres undefined) | > 100 | 
29 | O=C(O)CCCC1C(=S)Nc2ccccc21 (centres undefined) | 6.7 | 
30 | O=CN/C=C/c1cc(O)ccc1O [ERBSTATIN] | 2 | 

Source: ChEMBL document CHEMBL1127050, “Tyrosine kinase inhibitors. 1. Structure-activity relationships for inhibition of epidermal growth factor receptor tyrosine kinase activity by 2,3-dihydro-2-thioxo-1H-indole-3-alkanoic acids and 2,2'-dithiobis(1H-indole-3-alkanoic acids)” (J Med Chem, 1993)
